Laboratory results taken from ChEMBL document CHEMBL4052814, “GNE-781, A Highly Advanced Potent and Selective Bromodomain Inhibitor of Cyclic Adenosine Monophosphate Response Element Binding Protein, Binding Protein (CBP)” (J Med Chem, 2017).

Experiments:
[1] = Oral bioavailability in Sprague-Dawley rat at 5 mg/kg by LC-MS/MS method; assay type: ADME, organism-based; conditions: in vivo
Procedure, shortened: (§1)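 Male Sprague-Dawley rats, 6–9 weeks, n = 3 per route. Dosed 1 mg/kg i.v. in PEG400/water (35/65) or 5 mg/kg p.o. in 0.5% methylcellulose, 0.2% Tween 80; oral groups fasted overnight until 4 h post-dose. Catheter blood sampled 0.033–24 h into K2EDTA and spun to plasma. Analysed by non-validated LC-MS/MS.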

[2] = AUClast in CD-1 mouse at 1 mg/kg, iv or 5 mg/kg, po by LC-MS/MS method; assay type: ADME, organism-based; conditions: in vivo
Procedure, shortened: (§2)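 Female CD-1 mice, 6–9 weeks, n = 3 per route. Dosed 1 mg/kg i.v. in PEG400/water (35/65) or 5 mg/kg p.o. as a suspension in 0.5% methylcellulose, 0.2% Tween 80. Serial tail-nick blood sampled to 24 h, diluted in EDTA-water. Parent drug measured by non-validated LC-MS/MS after acetonitrile precipitation with an indomethacin internal standard.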

[3] = target: Bromodomain adjacent to zinc finger domain protein 2B (Homo sapiens, UniProt Q9UIF8); assay: Displacement of biotinylated histone H3K14 peptide ligand from human recombinant His-tagged BAZ2B measured after 10 mins by TR-FRET assay
Chain of Bromodomain adjacent to zinc finger domain protein 2B (Q9UIF8 whole entry, the tested form may be a part): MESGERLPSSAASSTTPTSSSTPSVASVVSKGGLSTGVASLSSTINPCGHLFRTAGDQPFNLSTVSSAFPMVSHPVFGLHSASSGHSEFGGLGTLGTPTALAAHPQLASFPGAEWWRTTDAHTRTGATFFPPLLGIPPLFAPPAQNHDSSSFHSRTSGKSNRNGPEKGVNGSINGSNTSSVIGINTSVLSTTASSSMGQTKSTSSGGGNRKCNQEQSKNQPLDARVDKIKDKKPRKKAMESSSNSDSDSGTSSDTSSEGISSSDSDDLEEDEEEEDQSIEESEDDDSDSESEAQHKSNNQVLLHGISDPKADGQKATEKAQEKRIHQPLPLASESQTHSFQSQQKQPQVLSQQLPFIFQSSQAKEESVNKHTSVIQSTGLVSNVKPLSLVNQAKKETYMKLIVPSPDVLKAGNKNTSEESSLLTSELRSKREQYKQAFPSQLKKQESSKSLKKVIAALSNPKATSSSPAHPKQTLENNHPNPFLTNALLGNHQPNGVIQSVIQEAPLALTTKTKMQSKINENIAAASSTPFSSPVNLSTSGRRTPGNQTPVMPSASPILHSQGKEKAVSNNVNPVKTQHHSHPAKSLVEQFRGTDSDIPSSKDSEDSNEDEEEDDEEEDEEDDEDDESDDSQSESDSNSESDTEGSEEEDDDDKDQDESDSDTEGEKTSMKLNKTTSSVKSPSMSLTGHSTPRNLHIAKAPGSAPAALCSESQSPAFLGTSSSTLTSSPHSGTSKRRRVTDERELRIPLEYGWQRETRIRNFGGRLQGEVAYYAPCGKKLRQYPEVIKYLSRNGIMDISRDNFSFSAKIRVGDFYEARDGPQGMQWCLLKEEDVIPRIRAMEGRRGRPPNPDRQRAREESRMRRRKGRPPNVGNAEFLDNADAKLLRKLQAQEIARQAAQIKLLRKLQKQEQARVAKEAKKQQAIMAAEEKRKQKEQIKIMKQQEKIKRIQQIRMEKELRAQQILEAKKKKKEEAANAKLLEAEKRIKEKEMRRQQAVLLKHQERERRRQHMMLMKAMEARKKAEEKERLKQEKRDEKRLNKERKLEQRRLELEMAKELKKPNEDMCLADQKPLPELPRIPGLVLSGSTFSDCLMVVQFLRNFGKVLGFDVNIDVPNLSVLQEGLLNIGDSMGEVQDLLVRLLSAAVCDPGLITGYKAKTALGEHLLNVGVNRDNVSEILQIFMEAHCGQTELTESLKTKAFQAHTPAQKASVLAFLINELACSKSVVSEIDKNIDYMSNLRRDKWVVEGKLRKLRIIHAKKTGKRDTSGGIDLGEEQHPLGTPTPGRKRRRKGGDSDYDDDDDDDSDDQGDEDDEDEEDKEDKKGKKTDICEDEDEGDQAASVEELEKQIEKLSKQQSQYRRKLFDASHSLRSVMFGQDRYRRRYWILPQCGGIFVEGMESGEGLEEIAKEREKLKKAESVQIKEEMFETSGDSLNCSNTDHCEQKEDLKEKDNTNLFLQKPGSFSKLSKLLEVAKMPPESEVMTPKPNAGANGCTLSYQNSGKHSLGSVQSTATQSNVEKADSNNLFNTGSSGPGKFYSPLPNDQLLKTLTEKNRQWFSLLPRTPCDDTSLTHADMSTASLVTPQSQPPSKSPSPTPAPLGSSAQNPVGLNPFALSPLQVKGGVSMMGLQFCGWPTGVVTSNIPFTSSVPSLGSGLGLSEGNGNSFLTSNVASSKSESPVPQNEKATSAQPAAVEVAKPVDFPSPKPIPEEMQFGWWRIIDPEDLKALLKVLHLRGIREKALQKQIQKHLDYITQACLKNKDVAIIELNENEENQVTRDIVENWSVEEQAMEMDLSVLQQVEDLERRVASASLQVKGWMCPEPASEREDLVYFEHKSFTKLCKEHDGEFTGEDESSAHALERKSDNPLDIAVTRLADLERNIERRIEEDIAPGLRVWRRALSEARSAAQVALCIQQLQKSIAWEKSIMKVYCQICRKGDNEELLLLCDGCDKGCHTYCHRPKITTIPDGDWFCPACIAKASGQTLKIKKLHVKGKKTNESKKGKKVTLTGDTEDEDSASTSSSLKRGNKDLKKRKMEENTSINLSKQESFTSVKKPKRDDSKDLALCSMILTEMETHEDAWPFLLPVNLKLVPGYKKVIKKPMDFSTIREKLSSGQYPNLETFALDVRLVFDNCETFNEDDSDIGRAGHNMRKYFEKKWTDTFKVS

[4] = AUClast in Sprague-Dawley rat at 1 mg/kg, iv or 5 mg/kg, po by LC-MS/MS method; assay type: ADME, organism-based; conditions: in vivo; procedure, shortened: as §1
[5] = Apparent permeability from apical side to basolateral side in MDCK cells at 10 uM measured after 180 mins by LC-MS/MS analysis; assay type: ADME, cell-based, Canis lupus familiaris; conditions: dog
[6] = Cmax in CD-1 mouse at 1 mg/kg, iv or 5 mg/kg, po by LC-MS/MS method; assay type: ADME, organism-based; conditions: in vivo; procedure, shortened: as §2
[7] = target: Chromatin remodeling regulator CECR2 (Homo sapiens, UniProt Q9BXF3); assay: Displacement of biotinylated histone H3K14 peptide ligand from human recombinant His-tagged CECR2 measured after 10 mins by TR-FRET assay
[8] = Cmax in cynomolgus monkey at 1 mg/kg, iv or 5 mg/kg, po by LC-MS/MS method; assay type: ADME, organism-based, Macaca fascicularis; conditions: in vivo
Procedure, shortened: (§3)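 Non-naïve male cynomolgus monkeys, at least 2 years old, n = 3 per route. Given 1 mg/kg i.v. in EtOH/PEG400/water (20/15/65) or 5 mg/kg p.o. in 0.5% methylcellulose, 0.2% Tween 80; oral groups fasted. Plasma (K2EDTA) collected pre-dose to 24 h. Analysed by non-validated LC-MS/MS.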

[9] = Oral bioavailability in CD-1 mouse at 5 mg/kg by LC-MS/MS method; assay type: ADME, organism-based; conditions: in vivo; procedure, shortened: as §2
[10] = Cmax in Sprague-Dawley rat at 1 mg/kg, iv or 5 mg/kg, po by LC-MS/MS method; assay type: ADME, organism-based; conditions: in vivo; procedure, shortened: as §1
[11] = Oral bioavailability in beagle dog at 5 mg/kg by LC-MS/MS method; assay type: ADME, organism-based, Canis lupus familiaris; conditions: in vivo
Procedure, shortened: (§4)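 Non-naïve male beagle dogs, n = 3 per route. Dosed 1 mg/kg i.v. in EtOH/PEG400/water (20/15/65) or 5 mg/kg p.o. in 0.5% methylcellulose, 0.2% Tween 80; oral groups fasted overnight until 4 h post-dose. Peripheral blood taken pre-dose to 24 h and processed to K2EDTA plasma. Analysed by non-validated LC-MS/MS.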

[12] = AUClast in beagle dog at 1 mg/kg, iv or 5 mg/kg, po by LC-MS/MS method; assay type: ADME, organism-based, Canis lupus familiaris; conditions: in vivo; procedure, shortened: as §4
[13] = Oral bioavailability in cynomolgus monkey at 5 mg/kg by LC-MS/MS method; assay type: ADME, organism-based, Macaca fascicularis; conditions: in vivo; procedure, shortened: as §3
[14] = Protein binding in mouse plasma at 5 uM incubated for 4 hrs measured by LC-MS/MS method; assay type: ADME, cell-free; conditions: read-out: PPB (converted)
[15] = Clearance in beagle dog at 1 mg/kg, iv or 5 mg/kg, po by LC-MS/MS method; assay type: ADME, organism-based, Canis lupus familiaris; conditions: in vivo; procedure, shortened: as §4
[16] = target: T1, Transcription initiation factor TFIID subunit 1 (Homo sapiens, UniProt P21675); assay: Displacement of biotinylated histone H3K14 peptide ligand from recombinant His-tagged TAF1 bromodomain-2 (unknown origin) measured after 10 mins by TR-FRET assay
T1 sequence (P21675 whole entry): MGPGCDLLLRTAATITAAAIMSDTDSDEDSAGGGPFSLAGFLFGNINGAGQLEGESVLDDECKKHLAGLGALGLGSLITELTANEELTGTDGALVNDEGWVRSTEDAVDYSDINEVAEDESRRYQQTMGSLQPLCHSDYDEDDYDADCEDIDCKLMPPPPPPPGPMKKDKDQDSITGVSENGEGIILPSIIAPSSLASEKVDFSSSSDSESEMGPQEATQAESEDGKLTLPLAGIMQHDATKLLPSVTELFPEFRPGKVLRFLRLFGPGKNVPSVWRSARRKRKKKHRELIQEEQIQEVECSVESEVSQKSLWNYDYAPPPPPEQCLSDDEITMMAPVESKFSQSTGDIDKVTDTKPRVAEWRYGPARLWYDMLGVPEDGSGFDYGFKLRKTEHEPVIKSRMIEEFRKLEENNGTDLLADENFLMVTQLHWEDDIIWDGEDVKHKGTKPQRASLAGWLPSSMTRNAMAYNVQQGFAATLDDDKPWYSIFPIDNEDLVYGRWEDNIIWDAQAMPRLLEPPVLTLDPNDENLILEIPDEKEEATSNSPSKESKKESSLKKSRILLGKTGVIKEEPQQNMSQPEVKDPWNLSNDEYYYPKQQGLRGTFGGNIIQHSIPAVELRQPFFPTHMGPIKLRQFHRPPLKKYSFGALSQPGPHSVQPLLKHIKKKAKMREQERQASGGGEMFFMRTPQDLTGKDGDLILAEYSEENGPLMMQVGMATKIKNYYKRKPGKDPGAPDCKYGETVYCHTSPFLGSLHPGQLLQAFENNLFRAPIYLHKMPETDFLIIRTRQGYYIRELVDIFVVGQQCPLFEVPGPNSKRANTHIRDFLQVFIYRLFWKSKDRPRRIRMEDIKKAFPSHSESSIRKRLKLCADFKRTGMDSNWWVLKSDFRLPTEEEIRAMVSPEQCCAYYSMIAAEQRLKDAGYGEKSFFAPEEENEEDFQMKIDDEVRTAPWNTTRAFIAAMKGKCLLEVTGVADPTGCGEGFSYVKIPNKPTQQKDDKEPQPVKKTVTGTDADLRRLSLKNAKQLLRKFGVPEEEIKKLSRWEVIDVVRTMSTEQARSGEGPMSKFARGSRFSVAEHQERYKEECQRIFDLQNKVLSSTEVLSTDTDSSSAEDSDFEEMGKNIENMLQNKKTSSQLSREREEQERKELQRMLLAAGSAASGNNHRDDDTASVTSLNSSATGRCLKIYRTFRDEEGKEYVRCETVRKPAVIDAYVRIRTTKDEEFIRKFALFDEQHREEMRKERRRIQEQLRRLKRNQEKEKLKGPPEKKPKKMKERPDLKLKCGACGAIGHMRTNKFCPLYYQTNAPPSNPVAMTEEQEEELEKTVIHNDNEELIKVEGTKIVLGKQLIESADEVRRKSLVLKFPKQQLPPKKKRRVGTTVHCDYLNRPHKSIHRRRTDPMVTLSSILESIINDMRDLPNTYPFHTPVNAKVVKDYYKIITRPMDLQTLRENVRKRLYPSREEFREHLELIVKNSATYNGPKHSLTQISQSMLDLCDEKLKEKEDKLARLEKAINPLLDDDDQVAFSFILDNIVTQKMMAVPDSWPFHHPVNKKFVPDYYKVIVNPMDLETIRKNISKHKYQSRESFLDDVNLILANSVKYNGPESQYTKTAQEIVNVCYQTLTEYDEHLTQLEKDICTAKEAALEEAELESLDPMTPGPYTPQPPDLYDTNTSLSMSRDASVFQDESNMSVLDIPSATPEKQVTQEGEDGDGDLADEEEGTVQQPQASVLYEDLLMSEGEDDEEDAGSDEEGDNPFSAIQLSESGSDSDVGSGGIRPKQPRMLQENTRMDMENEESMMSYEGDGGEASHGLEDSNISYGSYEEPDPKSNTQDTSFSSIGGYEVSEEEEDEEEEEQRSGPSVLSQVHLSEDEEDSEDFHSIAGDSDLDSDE

Rattus norvegicus = assay: Neurotoxicity in rat assessed as effect on vocalization and hyperactivity at 250 mg/kg administered as single dose; assay type: toxicity, organism-based; conditions: in vivo
[17] = Clearance in Sprague-Dawley rat at 1 mg/kg, iv or 5 mg/kg, po by LC-MS/MS method; assay type: ADME, organism-based; conditions: in vivo; procedure, shortened: as §1
[18] = Volume of distribution at steady state in beagle dog at 1 mg/kg, iv or 5 mg/kg, po by LC-MS/MS method; assay type: ADME, organism-based, Canis lupus familiaris; conditions: in vivo, read-out: Vdss
Procedure, shortened: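 Non-naïve male beagle dogs or cynomolgus monkeys, n=3 per route. Dosing was 1 mg/kg i.v. in EtOH/PEG400/water 20/15/65 or 5 mg/kg p.o. in 0.5% methylcellulose/0.2% Tween 80; the p.o. group was fasted overnight. Peripheral blood was taken pre-dose to 24 h into K2EDTA and processed to plasma. Quantified by LC-MS/MS.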

[19] = Protein binding in human plasma at 5 uM incubated for 4 hrs measured by LC-MS/MS method; assay type: ADME, cell-free; conditions: read-out: PPB (converted)
[20] = Half life in CD-1 mouse at 1 mg/kg, iv or 5 mg/kg, po by LC-MS/MS method; assay type: ADME, organism-based; conditions: in vivo; procedure, shortened: as §2
[21] = target: T1, Transcription initiation factor TFIID subunit 1; assay: Displacement of biotinylated histone H3K14 peptide ligand from human recombinant His-tagged TAF1 bromodomain-1 measured after 10 mins by TR-FRET assay
[22] = target: Histone acetyltransferase p300 (Homo sapiens, UniProt Q09472); assay: Displacement of biotinylated histone H3K14 peptide ligand from human recombinant His-tagged P300 measured after 10 mins by TR-FRET assay
Peregrin = Peregrin (Homo sapiens, UniProt P55201); assay: Displacement of biotinylated histone H3K14 peptide ligand from human recombinant His-tagged BRPF1 measured after 10 mins by TR-FRET assay
[23] = Clearance in CD-1 mouse at 1 mg/kg, iv or 5 mg/kg, po by LC-MS/MS method; assay type: ADME, organism-based; conditions: in vivo; procedure, shortened: as §2
[24] = Half life in Sprague-Dawley rat at 1 mg/kg, iv or 5 mg/kg, po by LC-MS/MS method; assay type: ADME, organism-based; conditions: in vivo; procedure, shortened: as §1
[25] = target: Histone acetyltransferase KAT2B (Homo sapiens, UniProt Q92831); assay: Displacement of biotinylated histone H3K14 peptide ligand from human recombinant His-tagged PCAF measured after 10 mins by TR-FRET assay
[26] = target: Bromodomain-containing protein 9 (Homo sapiens, UniProt Q9H8M2); assay: Displacement of biotinylated histone H3K14 peptide ligand from human recombinant His-tagged BRD9 measured after 10 mins by TR-FRET assay
[27] = target: Histone acetyltransferase KAT2A (Homo sapiens, UniProt Q92830); assay: Displacement of biotinylated histone H3K14 peptide ligand from recombinant His-tagged human GCN5L2 measured after 10 mins by TR-FRET assay
Chain of Histone acetyltransferase KAT2A (Q92830 whole entry): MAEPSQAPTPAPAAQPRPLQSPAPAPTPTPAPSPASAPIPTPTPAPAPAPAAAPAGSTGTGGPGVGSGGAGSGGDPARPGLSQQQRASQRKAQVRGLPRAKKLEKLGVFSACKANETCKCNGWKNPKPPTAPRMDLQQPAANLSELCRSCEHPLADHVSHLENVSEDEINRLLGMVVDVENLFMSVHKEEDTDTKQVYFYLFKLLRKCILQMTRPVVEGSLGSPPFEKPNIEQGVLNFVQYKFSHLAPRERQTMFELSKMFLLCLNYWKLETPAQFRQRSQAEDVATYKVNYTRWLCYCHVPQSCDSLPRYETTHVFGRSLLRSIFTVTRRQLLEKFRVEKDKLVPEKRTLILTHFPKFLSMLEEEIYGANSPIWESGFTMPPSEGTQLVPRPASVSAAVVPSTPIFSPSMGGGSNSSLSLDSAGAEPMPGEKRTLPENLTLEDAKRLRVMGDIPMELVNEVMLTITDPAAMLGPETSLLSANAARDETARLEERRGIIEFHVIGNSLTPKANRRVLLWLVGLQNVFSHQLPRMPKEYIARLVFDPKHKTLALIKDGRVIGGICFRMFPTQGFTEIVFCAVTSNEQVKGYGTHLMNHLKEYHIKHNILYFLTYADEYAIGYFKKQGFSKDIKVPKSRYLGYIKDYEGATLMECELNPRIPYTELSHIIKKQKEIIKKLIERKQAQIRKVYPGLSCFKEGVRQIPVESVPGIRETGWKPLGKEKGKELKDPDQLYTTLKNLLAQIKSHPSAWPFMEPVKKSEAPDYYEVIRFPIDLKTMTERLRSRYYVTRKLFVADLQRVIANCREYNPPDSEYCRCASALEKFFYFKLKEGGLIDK

[28] = Half life in cynomolgus monkey at 1 mg/kg, iv or 5 mg/kg, po by LC-MS/MS method; assay type: ADME, organism-based, Macaca fascicularis; conditions: in vivo; procedure, shortened: as §3
[29] = Protein binding in cynomolgus monkey plasma at 5 uM incubated for 4 hrs measured by LC-MS/MS method; assay type: ADME, cell-free, Macaca fascicularis; conditions: read-out: PPB (converted)

| SMILES | bioavailability [1] [%] | AUC(0-t) [2] [µM·h] | IC50 [3] [µM] | AUC(0-t) [4] [µM·h] | Papp A→B at 3 h, 10 µM [5] [×10⁻⁶ cm/s] | Cmax [6] [µM] | IC50 [7] [µM] | Cmax [8] [µM] | bioavailability [9] [%] | Cmax [10] [µM] | bioavailability [11] [%] | AUC(0-t) [12] [µM·h] | bioavailability [13] [%] | fraction unbound at 4 h, 5 µM [14] | clearance [15] [mL/min/kg] | IC50 [16] [µM] | Activity (Rattus norvegicus) | clearance [17] [mL/min/kg] | Vd [18] [L/kg] | fraction unbound at 4 h, 5 µM [19] | also measured |
| --- | --- | --- | --- | --- | --- | --- | --- | --- | --- | --- | --- | --- | --- | --- | --- | --- | --- | --- | --- | --- | --- |
| CC(=O)N1CCc2c(c(N3CCCc4cc(-c5cnn(C)c5)c(C(F)F)cc43)nn2C2CCOCC2)C1 | 93 | 13.7 | > 20 | 9.4 | 15 | 4.2 | 14 | 1.6 | 72 | 3.2 | 94 | 31 | 39 | 0.08 | 4.6 | > 20 | Toxic | 16 | 1 | 0.16 | half-life [20]: 1.1 h; IC50 [21]: > 20 µM; IC50 [22]: 0.0013 µM; IC50 (Peregrin): > 20 µM; clearance [23]: 8.8 mL/min/kg; half-life [24]: 0.66 h; IC50 [25]: > 20 µM; IC50 [26]: > 20 µM; IC50 [27]: > 20 µM; half-life [28]: 2.8 h; fraction unbound at 4 h, 5 µM [29]: 0.21 |
| CNC(=O)N1CCc2c(c(N3CCCc4cc(-c5cnn(C)c5)c(C(F)F)cc43)nn2C2CCOCC2)C1 | 37 | 6.5 | > 18 | 16 | 19 | 23 | > 20 | 1.9 | 73 | 4.1 | 100 | 44 | 28 | 0.06 | 4.8 | > 20 | Non-Toxic | 3.8 | 1.5 | 0.16 | half-life [20]: 1.4 h; IC50 [21]: > 20 µM; IC50 [22]: 0.0012 µM; IC50 (Peregrin): 4.6 µM; clearance [23]: 5.2 mL/min/kg; half-life [24]: 3.7 h; IC50 [25]: > 20 µM; IC50 [26]: > 20 µM; IC50 [27]: > 20 µM; half-life [28]: 0.72 h; fraction unbound at 4 h, 5 µM [29]: 0.22 |
